Results taken from ChEMBL document CHEMBL1146375, “Synthetic studies on novel benzimidazolopeptides with antimicrobial, cytotoxic and anthelmintic potential” (2007).
Converted amounts (≈) assume the structure as drawn.

Assays:
Candida albicans [1] = experiment: Antifungal activity against Candida albicans MUCC 29 after 48 hrs by disc diffusion method; format: functional
How it was run: (§1)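 Agar well diffusion on plates inoculated with spore suspension in normal saline from cultures on Sabouraud's broth. Wells punched and loaded with test samples or griseofulvin at 10 mg mL^-1, with DMSO as negative control. Incubated 48 h at 37 °C.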

Pseudomonas aeruginosa [2] = experiment: Antibacterial activity against Pseudomonas aeruginosa NCIM 2034 after 18 hrs by disc diffusion method; format: functional
How it was run: (§2)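 Modified Kirby-Bauer disc diffusion. Plates inoculated with spore suspension (about 6 × 10⁴ spores mL^-1). Sterile 6 mm paper discs carried test samples at 10 mg mL^-1; ciprofloxacin disc as reference, DMF disc as negative control. Plates held 18 h at 37 °C. Inhibition zone diameters (mm) averaged over triplicate sets.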

[3] = Anthelmintic activity against Megascoplex konkanensis ICARBC 211 assessed as mean paralyzing time; format: functional
How it was run: (§3)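 Earthworms exposed to test suspensions at 2 mg mL^-1 (0.2% w/v), made by triturating compound with Tween 80 (0.5%) and distilled water, then mechanically stirred 30 min. Mebendazole suspension prepared alike as reference. Paralysis and death times recorded; death confirmed by no movement in 50 °C water. Means from triplicate sets.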

Trichophyton benhamiae [4] = experiment: Antifungal activity against Trichophyton mentagrophytes MUCC 665 after 48 hrs by disc diffusion method; format: functional, Arthroderma benhamiae; how it was run: as §1
Pseudomonas aeruginosa [5] = experiment: Antibacterial activity against Pseudomonas aeruginosa NCIM 2034 after 18 hrs by tube dilution method; format: functional; details: NCIM 2034, 18 h
How it was run: (§4)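 Tube dilution MIC. Stock diluted in sterile broth to seven concentrations from 200 to 3.1 […]. Each tube inoculated with one loopful of test bacterium and incubated 18 h at 37 °C. MIC read from presence or absence of growth.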

Microsporum audouinii [6] = experiment: Antifungal activity against Microsporum audouinii MUCC 545 after 48 hrs by tube dilution method; format: functional
How it was run: (§5)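 Tube dilution MIC as for bacteria (seven concentrations, 200–3.1 […]), with DMSO in place of DMF. Tubes inoculated with fungal culture and incubated 48 h at 37 °C. MIC read from presence or absence of growth.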

Escherichia coli [7] = experiment: Antibacterial activity against Escherichia coli NCIM 2065 after 18 hrs by disc diffusion method; format: functional; how it was run: as §2
Staphylococcus aureus [8] = experiment: Antibacterial activity against Staphylococcus aureus NCIM 2079 after 18 hrs by tube dilution method; format: functional; details: NCIM 2079, 18 h; how it was run: as §4
Aspergillus niger = experiment: Antifungal activity against Aspergillus niger MUCC 177 after 48 hrs by disc diffusion method; format: functional; how it was run: as §1
Microsporum audouinii [9] = experiment: Antifungal activity against Microsporum audouinii MUCC 545 after 48 hrs by disc diffusion method; format: functional; how it was run: as §1
Bacillus subtilis [10] = experiment: Antibacterial activity against Bacillus subtilis NCIM 2063 after 18 hrs by disc diffusion method; format: functional; how it was run: as §2
Pontoscolex corethrurus [11] = experiment: Anthelmintic activity against Pontoscolex corethrurus ICARBC 408 assessed as mean death time; format: functional
How it was run: (§6)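 Earthworms exposed to test suspensions at 2 mg mL−1, prepared by triturating compound with Tween 80 (0.5%) and distilled water, stirring 30 min, then diluting to 0.2% w/v. Mebendazole suspension was made the same way. Death was confirmed by moving worms into 50 °C warm water and looking for movement. Mean death time (min) taken from triplicate sets.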

Staphylococcus aureus [12] = experiment: Antibacterial activity against Staphylococcus aureus NCIM 2079 after 18 hrs by disc diffusion method; format: functional; how it was run: as §2
Eudrilus [13] = experiment: Anthelmintic activity against Eudrilus sp. assessed as mean paralyzing time; format: functional; how it was run: as §3
Trichophyton benhamiae [14] = experiment: Antifungal activity against Trichophyton mentagrophytes MUCC 665 after 48 hrs by tube dilution method; format: functional, Arthroderma benhamiae; how it was run: as §5
Candida albicans [15] = experiment: Antifungal activity against Candida albicans MUCC 29 after 48 hrs by tube dilution method; format: functional; how it was run: as §5
Escherichia coli [16] = experiment: Antibacterial activity against Escherichia coli NCIM 2065 after 18 hrs by tube dilution method; format: functional; details: NCIM 2065, 18 h
[17] = Anthelmintic activity against Megascoplex konkanensis ICARBC 211 assessed as mean death time; format: functional; how it was run: as §3
Eudrilus [18] = experiment: Anthelmintic activity against Eudrilus sp. assessed as mean death time; format: functional; how it was run: as §6
Bacillus subtilis [19] = experiment: Antibacterial activity against Bacillus subtilis NCIM 2063 after 18 hrs by tube dilution method; format: functional; details: NCIM 2063, 18 h; how it was run: as §4
Pontoscolex corethrurus [20] = experiment: Anthelmintic activity against Pontoscolex corethrurus ICARBC 408 assessed as mean paralyzing time; format: functional; how it was run: as §3

SMILES	inhibition zone (IZ) (Candida albicans [1]) [mm]	inhibition zone (IZ) (Pseudomonas aeruginosa [2]) [mm]	TIME [3] [h]	inhibition zone (IZ) (Trichophyton benhamiae [4]) [mm]	MIC (Pseudomonas aeruginosa [5]) [µg/mL]	MIC (Microsporum audouinii [6]) [µg/mL]	inhibition zone (IZ) (Escherichia coli [7]) [mm]	MIC (Staphylococcus aureus [8]) [µg/mL]	inhibition zone (IZ) (Aspergillus niger) [mm]	inhibition zone (IZ) (Microsporum audouinii [9]) [mm]	inhibition zone (IZ) (Bacillus subtilis [10]) [mm]	Time (Pontoscolex corethrurus [11]) [min]	inhibition zone (IZ) (Staphylococcus aureus [12]) [mm]	Time (Eudrilus [13]) [min]	MIC (Trichophyton benhamiae [14]) [µg/mL]	MIC (Candida albicans [15]) [µg/mL]	MIC (Escherichia coli [16]) [µg/mL]	TIME [17] [h]	Time (Eudrilus [18]) [min]	MIC (Bacillus subtilis [19]) [µg/mL]	further results
COC(=O)[C@H](Cc1cnc[nH]1)NC(=O)c1cc(I)c(-c2nc3cc(C)c(C)cc3[nH]2)c(I)c1	18	24	0.488	12	6 (≈ 8.97 µM)	25 (≈ 37.4 µM)	18	12.5 (≈ 18.7 µM)	14	11	16	47.82	12	34.34	12.5 (≈ 18.7 µM)	6 (≈ 8.97 µM)	12.5 (≈ 18.7 µM)	0.758	46.3	6 (≈ 8.97 µM)	Time (Pontoscolex corethrurus [20]): 34.14 min
COC(=O)CNC(=O)CNC(=O)c1cc(-c2nc3ccc([N+](=O)[O-])cc3[nH]2)ccc1O	18	22	0.461	15	6 (≈ 14 µM)	6 (≈ 14 µM)	16	12.5 (≈ 29.2 µM)	17	13	9	42.45	9	25.74	6 (≈ 14 µM)	6 (≈ 14 µM)	12.5 (≈ 29.2 µM)	0.608	36.77	25 (≈ 58.5 µM)	Time (Pontoscolex corethrurus [20]): 31.38 min
Cc1cc2nc(-c3ccc(O)c(C(=O)N[C@@H](C)C(=O)N[C@H](C(=O)N[C@@H](C)C(=O)O)C(C)C)c3)[nH]c2cc1C	19	21	0.42	15	6 (≈ 11.5 µM)	6 (≈ 11.5 µM)	17	25 (≈ 47.7 µM)	17	11	14	41.6	11	25.18	6 (≈ 11.5 µM)	6 (≈ 11.5 µM)	25 (≈ 47.7 µM)	0.57	36.14	6 (≈ 11.5 µM)	Time (Pontoscolex corethrurus [20]): 29.65 min
COC(=O)[C@H](Cc1ccc(O)cc1)NC(=O)[C@H](Cc1cnc[nH]1)NC(=O)c1ccc(-c2nc3cc(C)c(C)cc3[nH]2)cc1	16	19	0.228	13	12.5 (≈ 21.5 µM)	25 (≈ 43.1 µM)	15	12.5 (≈ 21.5 µM)	16	8	14	29.18	10	13.49	6 (≈ 10.3 µM)	12.5 (≈ 21.5 µM)	25 (≈ 43.1 µM)	0.377	23.98	6 (≈ 10.3 µM)	Time (Pontoscolex corethrurus [20]): 17.55 min
COC(=O)[C@H](C)NC(=O)[C@@H](NC(=O)[C@H](C)NC(=O)c1cc(-c2nc3cc(C)c(C)cc3[nH]2)ccc1O)C(C)C	18	19	0.426	14	6 (≈ 11.2 µM)	6 (≈ 11.2 µM)	16	25 (≈ 46.5 µM)	16	10	13	41.79	9	25.55	6 (≈ 11.2 µM)	6 (≈ 11.2 µM)	25 (≈ 46.5 µM)	0.578	36.23	6 (≈ 11.2 µM)	Time (Pontoscolex corethrurus [20]): 29.89 min
